Data set [1] addresses T1, Histone deacetylase 1 (Homo sapiens, UniProt Q13547). Kind of data set: Inhibition of recombinant human full length C-terminal FLAG/His-tagged HDAC1 expressed in Sf9 insect cells using ZMAL (Z-(Ac)Lys-AMC as substrate measured after 90 mins by fluorescence plate reader analysis.
Data set [2] addresses T2, Protein deacetylase HDAC6 (Homo sapiens, UniProt Q9UBN7).
T2 sequence (Q9UBN7 whole entry): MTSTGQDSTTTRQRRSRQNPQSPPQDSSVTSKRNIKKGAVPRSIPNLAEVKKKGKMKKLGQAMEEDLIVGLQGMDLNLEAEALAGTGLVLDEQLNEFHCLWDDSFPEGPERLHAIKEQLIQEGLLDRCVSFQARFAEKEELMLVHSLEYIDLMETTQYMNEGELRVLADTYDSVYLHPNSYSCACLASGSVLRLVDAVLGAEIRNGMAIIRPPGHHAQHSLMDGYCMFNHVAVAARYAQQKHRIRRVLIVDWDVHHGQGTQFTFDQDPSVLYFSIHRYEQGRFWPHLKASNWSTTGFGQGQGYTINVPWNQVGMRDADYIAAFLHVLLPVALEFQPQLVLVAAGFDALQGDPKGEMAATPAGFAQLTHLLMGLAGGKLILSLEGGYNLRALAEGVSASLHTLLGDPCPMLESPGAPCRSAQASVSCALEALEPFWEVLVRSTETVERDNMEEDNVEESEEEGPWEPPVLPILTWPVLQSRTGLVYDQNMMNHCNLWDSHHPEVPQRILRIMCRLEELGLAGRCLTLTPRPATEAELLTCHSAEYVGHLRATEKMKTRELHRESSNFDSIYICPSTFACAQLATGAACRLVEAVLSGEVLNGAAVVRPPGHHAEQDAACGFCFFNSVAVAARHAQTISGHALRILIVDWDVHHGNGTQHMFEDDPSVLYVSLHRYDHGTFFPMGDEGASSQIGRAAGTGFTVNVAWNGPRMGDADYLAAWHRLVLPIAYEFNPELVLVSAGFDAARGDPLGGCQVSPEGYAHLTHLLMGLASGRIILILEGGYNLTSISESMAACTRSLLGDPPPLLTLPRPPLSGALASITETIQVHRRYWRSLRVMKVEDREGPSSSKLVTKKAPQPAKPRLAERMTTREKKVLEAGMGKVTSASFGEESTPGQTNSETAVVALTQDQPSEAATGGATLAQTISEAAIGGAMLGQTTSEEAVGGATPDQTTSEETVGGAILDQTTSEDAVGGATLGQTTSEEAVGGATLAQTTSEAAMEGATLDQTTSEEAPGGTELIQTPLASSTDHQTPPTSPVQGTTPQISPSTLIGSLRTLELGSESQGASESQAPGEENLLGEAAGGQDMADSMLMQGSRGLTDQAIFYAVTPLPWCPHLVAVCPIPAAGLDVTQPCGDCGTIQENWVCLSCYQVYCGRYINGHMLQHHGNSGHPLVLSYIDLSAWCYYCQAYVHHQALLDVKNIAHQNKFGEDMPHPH
In words: Inhibition of recombinant human full length N-terminal GST-tagged HDAC6 expressed in Sf9 cells using ZMAL (Z-(Ac)Lys-AMC as substrate measured after 90 mins by fluorescence plate reader analysis.

The target of data set [3] is T1, Histone deacetylase 1. In words: Inhibition of recombinant human full length C-terminal FLAG/His-tagged HDAC1 expressed in Sf9 insect cells using ZMAL (Z-(Ac)Lys-AMC as substrate at 10 uM measured after 90 mins by fluorescence plate reader analysis relative to control.
Data set [4] addresses T3, Protein deacetylase HDAC6 (Homo sapiens) (UniProt Q9UBN7).
T3 sequence (whole entry): T2 sequence (Q9UBN7 whole entry)
In words: Inhibition of recombinant human full length N-terminal GST-tagged HDAC6 expressed in Sf9 cells using ZMAL (Z-(Ac)Lys-AMC as substrate at 10 uM measured after 90 mins by fluorescence plate reader analysis relative to control.

The target in data set [5] is T3, Protein deacetylase HDAC6 (Homo sapiens). In words: Inhibition of recombinant human full length N-terminal GST-tagged HDAC6 expressed in Sf9 cells using ZMAL (Z-(Ac)Lys-AMC as substrate at 50 uM measured after 90 mins by fluorescence plate reader analysis relative to control.
The target of data set [6] is T1, Histone deacetylase 1. In words: Inhibition of recombinant human full length C-terminal FLAG/His-tagged HDAC1 expressed in Sf9 insect cells using ZMAL (Z-(Ac)Lys-AMC as substrate at 1 uM measured after 90 mins by fluorescence plate reader analysis relative to control.
The target of data set [7] is T3, Protein deacetylase HDAC6 (Homo sapiens). Kind of data set: Inhibition of recombinant human full length N-terminal GST-tagged HDAC6 expressed in Sf9 cells using ZMAL (Z-(Ac)Lys-AMC as substrate at 1 uM measured after 90 mins by fluorescence plate reader analysis relative to control.
Data set [8] has as its target T1, Histone deacetylase 1. Kind of data set: Inhibition of recombinant human full length C-terminal FLAG/His-tagged HDAC1 expressed in Sf9 insect cells using ZMAL (Z-(Ac)Lys-AMC as substrate at 50 uM measured after 90 mins by fluorescence plate reader analysis relative to control.
The target in data set [9] is T4, Histone deacetylase 8 (Homo sapiens) (UniProt Q9BY41).
T4 sequence (whole entry): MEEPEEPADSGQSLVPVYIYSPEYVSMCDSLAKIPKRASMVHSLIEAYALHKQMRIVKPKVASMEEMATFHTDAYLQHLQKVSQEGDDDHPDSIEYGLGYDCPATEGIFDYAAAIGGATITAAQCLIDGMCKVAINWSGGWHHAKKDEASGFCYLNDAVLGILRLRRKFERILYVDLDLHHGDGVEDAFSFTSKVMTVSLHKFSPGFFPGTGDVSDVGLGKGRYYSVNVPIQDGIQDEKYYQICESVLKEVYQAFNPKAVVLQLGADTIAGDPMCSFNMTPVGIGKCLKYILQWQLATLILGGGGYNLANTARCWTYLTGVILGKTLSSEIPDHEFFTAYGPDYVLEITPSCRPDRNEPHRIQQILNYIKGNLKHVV
Kind of data set: Inhibition of recombinant human HDAC8 using FLUOR DE LYS as substrate preincubated for 15 mins followed by substrate addition at 50 uM measured after 1 hrs by fluorescence plate reader analysis relative to control. As to conditions: time 75.0 min. The gist of the method: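 Kit recombinant human HDAC8 (0.45 U/reaction) was preincubated 15 min with compound (0.5% DMSO; DMSO-only control). Fluor de Lys substrate was then added at 50 µM final and the reaction ran 1 h at 30 °C. It was quenched with 2 µM TSA in Developer II for a further 1 h at 30 °C, and fluorescence read at ex 370/em 450 nm. IC50 came from nonlinear dose–response fitting.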

Data set [10] in a line: Cytotoxicity against mouse NIH3T3 cells assessed as inhibition of cell growth by neutral red uptake assay.
A further data set relates to U-937. In words: Antiproliferation activity against human U-937 cells assessed as reduction in cell viability at 5 to 50 uM measured after 48 hrs by CCK-8 assay. The following applies: dose 5-50 µM. The data set is classed as functional, cell-based. An outline of the steps:
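U937 cells were exposed in triplicate to 1, 5, 10 and 50 µM for 24 and 48 h. CCK-8 (WST-8) reagent was then added, with 3 h further incubation at 37 °C, and absorbance was read at 450 nm to give viability.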
(Tetrazolium dyes change colour on reduction, which living cells bring about.)

The test system of the next data set is HCT-116. In words: Antiproliferation activity against human HCT-116 cells assessed as reduction in cell viability at 5 to 50 uM measured after 48 hrs by MTT assay. It counts as functional, cell-based. As to conditions: dose 5-50 µM. The gist of the method: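 HCT116 cells in DMEM with 10% heat-inactivated FBS were seeded at 3×10^4 cells/well and treated in triplicate at 1, 5, 10 and 50 µM for 24 and 48 h. MTT at 0.5 mg/mL was added for 3 h, formazan was dissolved in DMSO, and absorbance was read at 570 nm.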

The values that follow come from ChEMBL document CHEMBL5113395, “Azetidin-2-one-based small molecules as dual hHDAC6/HDAC8 inhibitors: Investigation of their mechanism of action and impact of dual inhibition profile on cell viability” (Eur J Med Chem, 2022).

Calls of active or inactive are those of the source. The calls are words filed in the database; no cut-off is given here.

In general, IC50 refers to the midpoint of a concentration-inhibition curve. As usually defined, the inhibition is the relative decrease from the control value, in per cent. In general, CC50 refers to the concentration that lowers cell viability or growth by half.

T1 sequence (Q13547 whole entry): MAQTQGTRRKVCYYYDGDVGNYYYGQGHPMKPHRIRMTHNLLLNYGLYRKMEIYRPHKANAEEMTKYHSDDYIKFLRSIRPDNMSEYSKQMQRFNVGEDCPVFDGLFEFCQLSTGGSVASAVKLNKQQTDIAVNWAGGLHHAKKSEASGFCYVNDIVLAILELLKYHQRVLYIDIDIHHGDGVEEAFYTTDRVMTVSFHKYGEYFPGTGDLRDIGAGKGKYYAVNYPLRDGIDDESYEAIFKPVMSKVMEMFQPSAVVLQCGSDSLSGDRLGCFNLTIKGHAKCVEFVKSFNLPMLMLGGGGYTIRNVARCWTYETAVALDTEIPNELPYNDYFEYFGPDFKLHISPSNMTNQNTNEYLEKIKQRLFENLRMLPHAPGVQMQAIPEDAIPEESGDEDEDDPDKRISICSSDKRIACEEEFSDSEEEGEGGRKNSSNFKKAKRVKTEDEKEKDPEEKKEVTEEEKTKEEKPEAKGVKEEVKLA

As for `O=C(NO)c1ccc(NC(=O)N2CCC(N3C(=O)[C@H](c4ccccc4)[C@H]3c3ccccc3)CC2)cc1` (racemic), the IC50 came out at 1270 nM at Histone deacetylase 1 [1] and 203 nM in data set [2].

For the compound `O=C(Cc1ccc(NC(=O)N2CCC(N3C(=O)[C@H](c4ccccc4)[C@H]3c3ccccc3)CC2)cc1)NO` (racemic), the inhibition on Histone deacetylase 1 [3] came out at 53.3%; in data set [4], 94.2%; in data set [5] it was 103%; on Histone deacetylase 1 [6], 23.6%; in data set [7], 60.2%; at Histone deacetylase 1 [8] it was 82.7%.

Regarding `O=C(NO)c1ccc(COC(=O)N2CCC(N3CC(c4ccccc4)(c4ccccc4)C3=O)CC2)cc1`, the values for the IC50 (on Histone deacetylase 1 [1]; in [2]) were 4100 nM and 18.5 nM, respectively. The inhibition in data set [9] is 13%. In [10], the CC50 stood at 80000 nM.

For `O=C(NO)c1ccc(CNC(=O)N2CCC(N3C(=O)CC3c3cccc(Cl)c3)CC2)cc1` (racemic), the IC50 was 15100 nM at Histone deacetylase 1 [1] and 270 nM in data set [2].

As for `O=C(/C=C/c1ccc(C(=O)N2CCC(N3C(=O)[C@H](c4ccccc4)[C@H]3c3ccccc3)CC2)cc1)NO` (racemic), the inhibition on Histone deacetylase 1 [3] was found to be 93.4%; at Histone deacetylase 1 [6] it was 61%; at Histone deacetylase 1 [8] it was 97.3%. The IC50 in [2] turned out to be 168 nM.

On to `O=C(CCCCCCC(=O)Nc1ccccc1)NO`, for which the result in the data set on U-937 and in the data set with HCT-116 was Active.

Consider `O=C(NO)c1ccc(/C=C/C(=O)N2CCC(N3C(=O)[C@H](c4ccccc4)[C@H]3c3ccccc3)CC2)cc1` (racemic), for which the inhibition came out at 90.1% at Histone deacetylase 1 [3], 49.7% at Histone deacetylase 1 [6] and 100% on Histone deacetylase 1 [8]. For the same compound, the IC50 in [2] amounted to 130 nM.

For `O=C(NO)c1ccc(CCC(=O)N2CCC(N3C(=O)[C@H](c4ccccc4)[C@H]3c3ccccc3)CC2)cc1` (racemic), the inhibition on Histone deacetylase 1 [3] was 48.7%; in [4], 97.1%; in data set [5] it was 102%; on Histone deacetylase 1 [6], 17.2%; in data set [7] it was 69.7%; on Histone deacetylase 1 [8], 83.6%.

For `O=C(CCc1ccc(C(=O)N2CCC(N3C(=O)[C@H](c4ccccc4)[C@H]3c3ccccc3)CC2)cc1)NO` (racemic), the inhibition on Histone deacetylase 1 [3] amounted to 66.4%; in data set [4], 85.7%; in data set [5], 98.4%; at Histone deacetylase 1 [6] it was 22.3%; in data set [7] it was 35.9%; at Histone deacetylase 1 [8], 89.5%.

Turning to `O=C(NO)c1ccc(CC(=O)N2CCC(N3C(=O)[C@H](c4ccccc4)[C@H]3c3ccccc3)CC2)cc1` (racemic), the IC50 at Histone deacetylase 1 [1] turned out to be 5140 nM; in [2], 121 nM. For the same compound, the CC50 in [10] stood at 48000 nM.

For `COc1ccc(Cn2ccc3ccc(C(=O)NO)cc32)cc1`, the outcome in the data set with U-937 and with HCT-116 was Active.

With `Cc1cccc(C2CC(=O)N2C2CCN(C(=O)NCc3ccc(C(=O)NO)cc3)CC2)c1` (racemic), the IC50 on Histone deacetylase 1 [1] amounted to 3100 nM; in data set [2], 399 nM. Besides, in data set [10], the CC50 turned out to be 100000 nM.
